Experimental data published in ChEMBL document CHEMBL3044563, “Alternethanoxins A and B, polycyclic ethanones produced by Alternaria sonchi , potential mycoherbicides for Sonchus arvensis biocontrol” (2009).
Calls of active or inactive are those of the source. The calls are words filed in the database; no cut-off is given here.

What was measured:
Amaranthus retroflexus = assay: Phytotoxicity against Amaranthus rethroflexus assessed as necrotic lesion diameter at 2 mg/mL at 24 degC measured after 2 days by leaf disk-puncture assay; format: functional
How it was run: (§1)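 Plants were raised in a greenhouse from underground shoot pieces or seeds. 10 mm disks were cut with a cork borer from well-expanded leaves, laid on moist filter paper and punctured centrally with a needle. Compound was predissolved in EtOH and diluted with water (final 5% v/v EtOH), and a 10 μL droplet was applied. Disks were incubated at 24 °C under a 12 h photoperiod, and necrotic lesion diameter (mm) was measured after 2 days.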

Saccharomyces cerevisiae = assay: Antifungal activity against Saccharomyces cerevisiae at 100 ug/disk; format: functional, organism-based
How it was run: (§2)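 Test organisms were S. cerevisiae (antifungal) and X. campestris, E. coli and B. subtilis (antibacterial). Compound applied to a disk at 100 μg per disk, following a previously described disk method.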

Escherichia coli = assay: Antibacterial activity against Escherichia coli at 100 ug/disk; format: functional, organism-based; how it was run: as §2
Xanthomonas campestris = assay: Antibacterial activity against Xanthomonas campestris at 100 ug/disk; format: functional, organism-based; how it was run: as §2
Bacillus subtilis = assay: Antibacterial activity against Bacillus subtilis at 100 ug/disk; format: functional, organism-based; how it was run: as §2
Phleum pratense = assay: Phytotoxicity against Phleum pratense (timothy grass) assessed as necrotic lesion diameter at 2 mg/mL at 24 degC measured after 2 days by leaf disk-puncture assay; format: functional; how it was run: as §1
Elymus repens = assay: Phytotoxicity against Elymus repens (couch grass) assessed as necrotic lesion diameter at 2 mg/mL at 24 degC measured after 2 days by leaf disk-puncture assay; format: functional; how it was run: as §1
Aegopodium podagraria = assay: Phytotoxicity against Aegopodium podagraria (bishop's weed) assessed as necrotic lesion diameter at 2 mg/mL at 24 degC measured after 2 days by leaf disk-puncture assay; format: functional; how it was run: as §1
Convolvulus arvensis = assay: Phytotoxicity against Convolvulus arvensis assessed as necrotic lesion diameter at 2 mg/mL at 24 degC measured after 2 days by leaf disk-puncture assay; format: functional; how it was run: as §1
Taraxacum officinale = assay: Phytotoxicity against Taraxacum officinale (dandelion) assessed as necrotic lesion diameter at 2 mg/mL at 24 degC measured after 2 days by leaf disk-puncture assay; format: functional; how it was run: as §1
Calendula officinalis = assay: Phytotoxicity against Calendula officinalis assessed as necrotic lesion diameter at 2 mg/mL at 24 degC measured after 2 days by leaf disk-puncture assay; format: functional; how it was run: as §1
Cirsium arvense = assay: Phytotoxicity against Cirsium arvense (Canada thistle) assessed as necrotic lesion diameter at 2 mg/mL at 24 degC measured after 2 days by leaf disk-puncture assay; format: functional; how it was run: as §1
Sonchus arvensis [1] = assay: Phytotoxicity against Sonchus arvensis (field sow-thistle) assessed as necrotic lesion diameter at 4 mg/mL at 24 degC measured after 2 days by leaf disk-puncture assay; format: functional; how it was run: as §1
Sonchus arvensis [2] = assay: Phytotoxicity against Sonchus arvensis (field sow-thistle) assessed as necrotic lesions at 1 mg/mL at 24 degC measured after 2 days by leaf disk-puncture assay; format: functional; how it was run: as §1
Sonchus arvensis [3] = assay: Phytotoxicity against Sonchus arvensis (field sow-thistle) assessed as necrotic lesions at 2 mg/mL at 24 degC measured after 2 days by leaf disk-puncture assay; format: functional; how it was run: as §1

With `COc1cccc2c1[C@H](O)Oc1c(O)cc(C(C)=O)c(O)c1-2` [ALTERNETHANOXIN A] the Activity (Amaranthus retroflexus) was 1 mm, the Activity (Saccharomyces cerevisiae) was “inactive” and the Activity (Escherichia coli) was “inactive”. For the same compound, the Activity (Xanthomonas campestris) was “inactive”, the Activity (Bacillus subtilis) was “inactive” and the Activity (Phleum pratense) was 1 mm. It also gave an Activity (Elymus repens) of 1 mm, an Activity (Aegopodium podagraria) of 1 mm and an Activity (Convolvulus arvensis) of 1 mm. The Activity (Taraxacum officinale) was 1 mm, the Activity (Calendula officinalis) was 1 mm and the Activity (Cirsium arvense) was 1 mm. The Activity (Sonchus arvensis [1]) was 4 mm and the Activity (Sonchus arvensis [2]) was “Active”.
`COc1ccc2oc3c(C(C)=O)cc(O)c4c3c2c1[C@@H](O)O4` [ALTERNETHANOXIN B] was tested, and the Activity (Amaranthus retroflexus) was 1 mm, the Activity (Saccharomyces cerevisiae) was “inactive” and the Activity (Escherichia coli) was “inactive”. For the same compound, the Activity (Xanthomonas campestris) was “inactive”, the Activity (Bacillus subtilis) was “inactive” and the Activity (Phleum pratense) was 1 mm. It also gave an Activity (Elymus repens) of 1 mm, an Activity (Aegopodium podagraria) of 1 mm and an Activity (Convolvulus arvensis) of 1 mm. It also gave an Activity (Taraxacum officinale) of 1 mm, an Activity (Calendula officinalis) of 1 mm and an Activity (Cirsium arvense) of 1 mm. For the same compound, the Activity (Sonchus arvensis [1]) was 2 mm and the Activity (Sonchus arvensis [3]) was “Active”.
